Assay results from ChEMBL document CHEMBL1212882, “Phenolic constituents isolated from Fragaria ananassa Duch. inhibit antigen-stimulated degranulation through direct inhibition of spleen tyrosine kinase activation” (Bioorg Med Chem, 2010).
Activity calls are given as the source filed them. No cut-off for these calls is given here.

Columns and labels:
Assay type in all cases: cell-based
[1] = molecular target: Tyrosine-protein kinase SYK (Rattus norvegicus) (UniProt Q64725); assay: Inhibition of spleen tyrosine kinase in rat RBL-2H3 cells assessed as inhibition of IgE-induced degranulation after 1 hr by beta-hexosaminidase release assay
Sequence of Tyrosine-protein kinase SYK (Rattus norvegicus) (Q64725 whole entry, looked up): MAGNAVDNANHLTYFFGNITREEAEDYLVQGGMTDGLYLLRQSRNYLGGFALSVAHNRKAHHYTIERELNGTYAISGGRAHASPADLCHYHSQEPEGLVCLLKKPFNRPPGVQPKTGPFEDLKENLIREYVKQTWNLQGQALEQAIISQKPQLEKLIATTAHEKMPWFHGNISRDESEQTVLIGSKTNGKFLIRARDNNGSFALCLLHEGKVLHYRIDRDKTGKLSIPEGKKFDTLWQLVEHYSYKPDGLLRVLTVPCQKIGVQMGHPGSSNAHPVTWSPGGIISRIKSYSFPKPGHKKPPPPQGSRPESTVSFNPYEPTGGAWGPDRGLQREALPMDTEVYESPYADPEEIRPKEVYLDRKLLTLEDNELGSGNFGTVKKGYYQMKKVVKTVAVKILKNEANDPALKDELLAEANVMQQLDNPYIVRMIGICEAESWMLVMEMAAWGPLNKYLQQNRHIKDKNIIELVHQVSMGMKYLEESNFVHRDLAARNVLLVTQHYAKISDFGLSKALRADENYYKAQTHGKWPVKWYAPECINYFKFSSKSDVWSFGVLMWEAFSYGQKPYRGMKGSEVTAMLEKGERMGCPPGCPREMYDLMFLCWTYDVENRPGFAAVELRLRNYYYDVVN
Summary of the method: (§1)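 RBL-2H3 cells (2 × 10^4/well) cultured 1 h, then sensitized with anti-DNP IgE 0.45 µg/ml for 24 h. Cells were washed in Siraganian buffer A (PIPES, pH 7.2) and equilibrated in buffer B at 37 °C for 10 min. Compound was added at 37 °C for 30 min, then DNP-BSA 10 µg/ml for 10 min. Supernatant β-hexosaminidase was read with p-nitrophenyl-N-acetyl-β-D-glucosaminide at A405, corrected for direct enzyme inhibition.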

[2] = molecular target: Tyrosine-protein kinase SYK (Rattus norvegicus) (UniProt Q64725); assay: Inhibition of spleen tyrosine kinase in rat RBL-2H3 cells assessed as inhibition of IgE-induced upregulation of ERK1/2 level at 50 uM after 30 mins by Western blotting
Summary of the method: (§2)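 IgE-sensitized RBL-2H3 cells were pretreated 30 min with 50 µM compound and stimulated with DNP-BSA. Lysates were run on SDS-PAGE and transferred to PVDF. Membranes were blocked 1 h in 5% nonfat milk, probed with primary antibody overnight at 4 °C, then HRP secondary antibody 1 h at room temperature. ECL chemiluminescence detection; three independent experiments.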

[3] = molecular target: Tyrosine-protein kinase SYK (Rattus norvegicus) (UniProt Q64725); assay: Inhibition of spleen tyrosine kinase in rat RBL-2H3 cells assessed as inhibition of IgE-induced increase of intracellular calcium level at 50 uM after 30 mins by FLIPR assay
Summary of the method: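 IgE-sensitized RBL-2H3 cells (5 × 10^4/well; anti-DNP IgE 0.45 µg/ml, 24 h) were loaded with Fluo-3AM for 1 h. Cells were washed and held 30 min in loading buffer containing 50 µM compound, then stimulated with DNP-BSA 10 µg/ml. Fluorescence (ex 490/em 530 nm) was recorded on a fluorometric imaging plate reader. Means ± SEM, n = 12.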

[4] = molecular target: Tyrosine-protein kinase SYK (Rattus norvegicus) (UniProt Q64725); assay: Inhibition of spleen tyrosine kinase in rat RBL-2H3 cells assessed as inhibition of IgE-induced upregulation of phospholipase 2 level at 50 uM after 30 mins by Western blotting; summary of the method: as §2
[5] = molecular target: Tyrosine-protein kinase SYK (Rattus norvegicus) (UniProt Q64725); assay: Inhibition of spleen tyrosine kinase in rat RBL-2H3 cells assessed as inhibition of IgE-induced upregulation of PI3K/Akt level at 50 uM after 30 mins by Western blotting; summary of the method: as §2
[6] = molecular target: Tyrosine-protein kinase SYK (Rattus norvegicus) (UniProt Q64725); assay: Inhibition of spleen tyrosine kinase in rat RBL-2H3 cells assessed as inhibition of IgE-induced upregulation of JNK level at 50 uM after 30 mins by Western blotting; summary of the method: as §2
[7] = molecular target: Tyrosine-protein kinase SYK (Rattus norvegicus) (UniProt Q64725); assay: Inhibition of spleen tyrosine kinase in rat RBL-2H3 cells assessed as inhibition of IgE-induced upregulation of cPLA2 level at 50 uM after 30 mins by Western blotting; summary of the method: as §2
[8] = molecular target: Tyrosine-protein kinase SYK (Rattus norvegicus) (UniProt Q64725); assay: Inhibition of spleen tyrosine kinase in rat RBL-2H3 cells assessed as inhibition of IgE-induced upregulation of Lyn level at 50 uM after 30 mins by Western blotting; summary of the method: as §2
[9] = molecular target: Tyrosine-protein kinase SYK (Rattus norvegicus) (UniProt Q64725); assay: Inhibition of spleen tyrosine kinase in rat RBL-2H3 cells assessed as inhibition of IgE-induced upregulation of phospholipase Cgamma1 level at 50 uM after 30 mins by Western blotting; summary of the method: as §2
[10] = molecular target: Tyrosine-protein kinase SYK (Rattus norvegicus) (UniProt Q64725); assay: Inhibition of spleen tyrosine kinase in rat RBL-2H3 cells assessed as inhibition of IgE-induced increase of ROS level at 50 uM after 30 mins by FLIPR assay
Summary of the method: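 Sensitized RBL-2H3 cells (5 × 10^4/well) took up 10 µM CM-H2DCFDA for 30 min at 37 °C and were washed twice. Cells were exposed to 50 µM compound for 30 min, then challenged with DNP-BSA 10 µg/ml. DCF fluorescence (ex 490/em 530 nm) was read on a fluorometric imaging plate reader. DPI 200 nM served as control. Means ± SEM, n = 10.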

[11] = molecular target: Tyrosine-protein kinase SYK (Rattus norvegicus) (UniProt Q64725); assay: Inhibition of spleen tyrosine kinase in rat RBL-2H3 cells assessed as inhibition of IgE-induced upregulation of p38 level at 50 uM after 30 mins by Western blotting; summary of the method: as §2
[12] = molecular target: Tyrosine-protein kinase SYK (Rattus norvegicus) (UniProt Q64725); assay: Inhibition of spleen tyrosine kinase in rat RBL-2H3 cells assessed as inhibition of IgE-induced degranulation at 10 to 100 uM after 1 hr by beta-hexosaminidase release assay; summary of the method: as §1

inhibition [1] | inhibition [2] | inhibition [3] | inhibition [4] | inhibition [5] | inhibition [6] | inhibition [7] | inhibition [8] | inhibition [9] | inhibition [10] | inhibition [11] | inhibition [12] | SMILES
Dose-dependent effect | Active | Active | Active | Active | Active | Active | inactive | Active | Active | Active |  | COC(=O)/C=C/c1ccc(O[C@@H]2O[C@H](CO)[C@@H](O)[C@H](O)[C@H]2O)cc1
Dose-dependent effect |  | Active | Active |  |  |  | inactive | Active | Active |  |  | O=C(O)/C=C/c1ccccc1
 |  |  |  |  |  |  |  |  |  |  | inactive | O=C(O)/C=C/c1ccc(O)cc1
 |  |  |  |  |  |  |  |  |  |  | Active | O=C(/C=C/c1ccccc1)O[C@@H]1O[C@H](CO)[C@@H](O)[C@H](O)[C@H]1O
